The values that follow come from PMC2741010 (Biochemistry, 2009).

What all share (assay): 3′-CMP titration followed by 1H-15N HSQC, NMR line shape analysis
One test addresses T1, WT RNase A (Bos taurus, UniProt P61823).
T1 sequence (P61823 27-150): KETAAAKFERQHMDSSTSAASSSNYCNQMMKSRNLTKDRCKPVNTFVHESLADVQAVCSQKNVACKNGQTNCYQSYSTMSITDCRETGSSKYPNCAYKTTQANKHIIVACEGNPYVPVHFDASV
The format is binding, bovine. The note with it: for koff: global two-state fit of residues, 298 K, pH 6.4. The essentials:
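Each point recorded as a 1H-15N sensitivity-enhanced HSQC at 11.7 T, with spectral widths of 1600 Hz (t1) and 7000 Hz (t2). Kd and koff were taken from NMR line-shape fits of backbone amide shift changes.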

Test [1] addresses T2, RNase AECP (RNase A with loop 1 from ECP) (Bos taurus, UniProt P61823, DEL40-47/INS50PP/S49L/Y51R).
T2 sequence (P61823 with tags, fused parts or gaps DEL40-47/S49L/INS50PP/Y51R): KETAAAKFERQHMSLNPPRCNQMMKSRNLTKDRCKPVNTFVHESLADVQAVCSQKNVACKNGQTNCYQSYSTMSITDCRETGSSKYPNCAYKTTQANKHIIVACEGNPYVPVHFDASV
The class given is binding.

The target of the next test is T3, RNase A (H48A) (Bos taurus, UniProt P61823, H74A).
T3 sequence (P61823 27-150 H74A): T1 sequence (P61823 27-150) with H48A
The class given is binding.

Each structure is given as a SMILES string. Positions count from the first letter of the chain named. Where “and” joins values, the source holds several entries; their conditions need not be identical. Equal values may be shown once.

By Kd is commonly meant the constant that tells how readily two partners part at equilibrium. Higher therefore signals a looser complex. A word on the koff: it is the rate constant with which the complex falls apart. A higher koff goes with fast dissociation. On to `Nc1ccn([C@@H]2O[C@H](CO)[C@@H](OP(=O)(O)O)[C@H]2O)c(=O)n1` [3′-CMP, cytidine-3′-monophosphate], for which the dissociation constant (Kd) is 74 ± 2 µM on WT RNase A, 300 ± 16 µM in test [1] and 895 ± 50 µM at RNase A (H48A). Besides, the koff at WT RNase A (WT RNase A) was 1155 ± 120 s⁻¹; at WT RNase A (pH 6.4, WT RNase A) it was about 1200 s⁻¹; in test [1] (pH 6.4), 96 ± 9 s⁻¹; at RNase A (H48A) (pH 6.4), 142 ± 19 s⁻¹. Besides, the kon on WT RNase A (WT RNase A, kon determined from koff/Kd) is recorded as 1.56 × 10^7 ± 1.67 × 10^6 M^−^1s^−^1; in test [1] (RNase AECP chimera, kon determined from koff/Kd), 3.20 × 10^5 ± 3.45 × 10^4 M^−^1s^−^1; on RNase A (H48A) (RNase A H48A mutant, kon determined from koff/Kd) it was 1.59 × 10^5 ± 2.30 × 10^4 M^−^1s^−^1. Moreover, the “decrease in koff relative to WT” value in test [1] (RNase AECP vs WT RNase A) was 10 fold and ~ 10 fold; at RNase A (H48A) (H48A vs WT RNase A) it was 10 fold and ~ 10 fold. Also, the “reduction of binding affinity relative to WT” value in test [1] (RNase AECP vs WT RNase A) is on record as ~ 4 fold; at RNase A (H48A) (H48A vs WT RNase A), ~ 12 fold.
